Source: article PMC10013843 (Molecular psychiatry, 2022)

Columns and labels:
mu-opioid receptors, MOR = mu-opioid receptors, MOR (Rattus norvegicus, UniProt P33535); assay: [^3H]DAMGO competition binding, rat brain membranes
mGluR1 = mGluR1 (Homo sapiens, UniProt Q13255); assay: mGluR functional assay; assay type: biochemical
[^14C]- = assay type: in vivo, rat; settings: for % of the total radioactivity exposure through 72 hours: plasma; for plasma exposure AUC 0–72h: [^14C]-(2R,6R)-HNK 10 mg/kg i.v.
In short: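 Male and female rats received a single bolus IV dose of 14C-labelled test compound (10 mg/kg). Blood and plasma radioactivity was followed from 15 min to 120 h in males and to 72 h in females. […] Whole-body autoradiograms were taken at 30 min and 4 h.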

[1] = target: kappa-opioid receptors, KOR (Rattus norvegicus, UniProt P34975); assay: [^3H]U69,593 competition binding, rat brain membranes
opioid receptors = settings: not tested experimentally; cited from earlier work
[2] = target: estrogen receptor alpha (ERα) (Homo sapiens, UniProt P03372); assay: Screening and target deconvolution experiments; assay type: binding
[3] = target: glucocorticoid receptor (GR) (Homo sapiens, UniProt P04150); assay: Screening and target deconvolution experiments; assay type: binding
mice [4] = assay: Open-field locomotor activity; assay type: in vivo, mouse; settings: male mice; single 10, 30, 65 mg/kg IP
sigma-1 receptors = sigma-1 receptors (Rattus norvegicus, UniProt Q9R0C9); assay: [^3H]-pentazocine competition binding, rat brain membranes
rats [5] = assay: Heroin self-administration and substitution; assay type: in vivo, rat; settings: 0.5 mg/kg/inf IV
KOR (OPRK1) = KOR (OPRK1) (Homo sapiens, UniProt P41145); assay: cAMP BRET; assay type: cell-based; settings: HEK-293 cells, up to a concentration of 1 mM
In short: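 HEK-293 cells (DMEM, 10% FBS, 37°C/5% CO2) were PEI-transfected with 5 μg untagged MOR, KOR or DOR plus 5 μg CAMYEL cAMP biosensor and used 48 h later. Cells were suspended in DPBS with 100 μM metabisulfite and 5.5 mM glucose and kept 45 min in the dark. Forskolin (10 μM) was added for 5 min, then coelenterazine H (5 μM) for 5 min, then compound. BRET (535/475 nm) was read 5 min later, forskolin-only background subtracted, and expressed as % of each receptor's maximum. Triplicates; 3–6 experiments for EC50/Emax.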

NMDAR = settings: cited from earlier work
mice [6] = assay: Forced swimming test; assay type: in vivo, mouse; settings: 24 hours after
In short: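 Male CD-1 mice (35–40 g, n = 8/condition) received a single IP dose of test compound (1, 3 or 10 mg/kg) or saline 24 h before a 6-min swim under 800 lux. Cylinders were 30 cm high × 20 cm diameter, holding 15 cm of water at 23 ± 1°C. A blinded observer scored immobility from video over the last 4 min.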

mGluR4 = mGluR4 (Homo sapiens, UniProt Q14833); assay: mGluR functional assay; assay type: biochemical
NK1R = NK1R (Rattus norvegicus, UniProt P14600); assay: [^3H]-Substance P binding, rat whole brain membrane homogenates
mGluR6 = mGluR6 (Homo sapiens, UniProt O15303); assay: mGluR functional assay; assay type: biochemical
mice [7] = assay: Conditioned place preference; assay type: in vivo, mouse; settings: male mice
In short: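 Male C57BL/6J mice (20–25 g, n = 8/group) received saline or test compound (10, 30 or 65 mg/kg IP) before 15-min confinement to one side of a two-sided chamber (clear/white vs checkered/black). Vehicle was given before the opposite side on alternate days, counterbalanced across 6 conditioning days. A 20-min free-exploration pre-test came first, within 8 daily sessions. Infrared beams tracked time per side and distance travelled.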

HCN1 channel = target: T1, HCN1 channel (Homo sapiens, UniProt O60741); assay: HCN1 channel functional interaction; assay type: biochemical
T1 sequence (O60741 1-890): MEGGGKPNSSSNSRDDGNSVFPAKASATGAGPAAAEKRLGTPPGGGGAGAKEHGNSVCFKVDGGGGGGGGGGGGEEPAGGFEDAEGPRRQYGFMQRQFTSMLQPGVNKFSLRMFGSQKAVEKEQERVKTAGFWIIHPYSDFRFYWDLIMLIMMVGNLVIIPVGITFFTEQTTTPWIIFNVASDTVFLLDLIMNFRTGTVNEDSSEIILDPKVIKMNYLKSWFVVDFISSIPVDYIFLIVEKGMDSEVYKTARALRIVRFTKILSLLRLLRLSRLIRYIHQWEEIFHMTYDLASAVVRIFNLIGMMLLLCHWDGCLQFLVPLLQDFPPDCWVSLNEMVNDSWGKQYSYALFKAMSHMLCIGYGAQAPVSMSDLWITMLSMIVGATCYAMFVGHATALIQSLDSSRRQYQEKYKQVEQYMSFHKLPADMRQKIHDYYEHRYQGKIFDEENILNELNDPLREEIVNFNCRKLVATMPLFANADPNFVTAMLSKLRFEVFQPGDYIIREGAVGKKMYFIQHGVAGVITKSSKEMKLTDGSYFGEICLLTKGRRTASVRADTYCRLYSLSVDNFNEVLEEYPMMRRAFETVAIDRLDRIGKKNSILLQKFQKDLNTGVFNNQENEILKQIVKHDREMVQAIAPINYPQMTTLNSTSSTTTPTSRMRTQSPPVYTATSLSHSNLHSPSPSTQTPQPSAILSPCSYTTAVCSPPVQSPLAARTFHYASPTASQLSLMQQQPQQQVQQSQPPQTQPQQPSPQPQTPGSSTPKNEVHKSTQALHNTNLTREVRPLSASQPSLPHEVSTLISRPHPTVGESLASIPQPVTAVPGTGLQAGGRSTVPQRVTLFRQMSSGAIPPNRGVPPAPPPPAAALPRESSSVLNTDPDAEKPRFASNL

rats [8] = settings: i.v. doses up to 160 mg/kg; cited from earlier work
[9] = after administration of antidepressant-like doses; cited from earlier work

N[C@@]1(c2ccccc2Cl)CCC[C@@H](O)C1=O [(2R,6R)-HNK, (2R,6R)-hydroxynorketamine]
binding to opioid receptors (MOR) (mu-opioid receptors, MOR; concentrations up to 100 μM): does not bind
MOR binding, displacement of [^3H]DAMGO (mu-opioid receptors, MOR; rat brain membranes): failed to displace
effect in functional assay at mGluR1 (mGluR1): no effects
% of the total radioactivity exposure through 72 hours ([^14C]-; female rats): 26.7%
plasma exposure AUC 0–72h ([^14C]-; female rats): 7090 ng eq·h/g
% of the total radioactivity exposure through 72 hours ([^14C]-; male rats): 21.6%
plasma exposure AUC 0–72h ([^14C]-; male rats): 5330 ng eq·h/g
binding to opioid receptors (KOR) ([1]; concentrations up to 100 μM): does not bind
KOR binding, displacement of [^3H]U69,593 ([1]; rat brain membranes): failed to displace
affinity for opioid receptors by computational modeling (opioid receptors): high (i.e. in the nanomolar range) affinity
interaction with ERα [2]: failed to interact
interaction with GR [3]: failed to interact
locomotor activity, acute (mice [4]): did not alter locomotor activity
binding to sigma receptors ([^3H]-pentazocine) (sigma-1 receptors): did not bind
pressing on first session after heroin substitution (rats [5]): pressed significantly more
self-administration on successive sessions after heroin substitution (rats [5]): rapid extinction of self-administration
cAMP response (inhibition of cAMP accumulation) (KOR (OPRK1)): did not induce any cAMP response
effect on NMDAR function (NMDAR; 10 μM, cultured hippocampal neurons): no effect
reduction in synaptic NMDAR currents (NMDAR; 50 μM): ~ 40%
immobility time in forced swimming test, difference from vehicle (mice [6]; 1 mg/kg IP): but not 1 mg/kg
immobility time in forced swimming test (mice [6]; 3 or 10 mg/kg IP, single administration): reduced immobility time
effect in functional assay at mGluR4 (mGluR4): no effects
[^3H]-Substance P binding (NK1R): did not alter
effect in functional assay at mGluR6 (mGluR6): no effects
locomotor activity, repeated administration (mice [7]; 10, 30, 65 mg/kg IP, CPP conditioning sessions): did not produce any changes in locomotor activity
conditioned place preference (mice [7]; repeated 10, 30, 65 mg/kg IP): did not induce CPP
locomotor sensitization (mice [7]; repeated administration): did not induce sensitization
interaction with the HCN1 channel (HCN1 channel): neither (2R,6R)-HNK nor ketamine interacted
NMDAR-associated neurotoxicity (rats [8]): does not produce NMDAR-associated neurotoxicity
concentration achieved in the brain [9]: ~ 10 μM
